The text below walks through data of ChEMBL document CHEMBL4342515, “Boron Accumulation in Brain Tumor Cells through Boc-Protected Tryptophan as a Carrier for Boron Neutron Capture Therapy” (ACS Med Chem Lett, 2020).

Each structure is given as a SMILES string. The source made the active and inactive calls. The rule behind the calls is not given here. Where only a bound is given, the exact number is not on record here.

Series [1] deals with U-87 MG. Nature of the series: Cytotoxicity against human U87MG cells assessed as cell viability at 100 uM incubated for 24 hrs by WST-1 assay (reference value: 97 %). Particulars: read-out: Activity. Format: functional, U-87MG ATCC.
Series [2] deals with LN-229. Put plainly: Cytotoxicity against human LN229 cells assessed as cell viability at 100 uM incubated for 24 hrs by WST-1 assay (reference value: 91 %). In kind it is functional. The settings on record: LN-229, 24 h, read-out: Activity. Background: Formazan colour is commonly taken as a measure of viable cells.
The nature of series [3]: Cytotoxicity against mouse 3T3 cells assessed as cell viability incubated for 24 hrs by WST-1 assay (reference value: 57 %). In kind it is cell-based. Particulars: NIH3T3 cells, read-out: Activity.
The nature of series [4]: Drug uptake in human U87MG cells at 50 uM measured upto 4 hrs by ICP-MS analysis. Format: ADME, cell-based. Particulars: u-87mg atcc. An outline of the steps: (§1)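 Cellular boron accumulation was measured by ICP-MS as boron concentration (ppm) at time points over the incubation, up to 4 h. Mouse 3T3 cells served as the normal reference for the tumor/normal (T/N) ratio.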

A short description of series [5]: Drug uptake in human LN229 cells at 50 uM measured upto 4 hrs by ICP-MS analysis. In kind it is ADME, cell-based. The settings on record: ln-229, 4 h. The procedure, abridged: as §1
In series [6] the test system is U-87 MG. Nature of the series: Effect on LAT-1 expression in human U87MG cells at 50 uM incubated for 2 hrs by Western blot analysis. Format: functional, cell-based. The settings on record: U-87MG ATCC. An outline of the steps:
(§2)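 Western blot for LAT-1 protein in the three cell lines after 2 h incubation with the derivatives. Primary antibodies: LAT-1 (1:2500) and α-tubulin (1:5000) as loading reference. Qualitative comparison of expression level.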
For orientation: Immunoblotting shows a protein as a band on a membrane.

Series [7] has as its system LN-229. Put plainly: Effect on LAT-1 expression in human LN229 cells at 50 uM incubated for 2 hrs by Western blot analysis. In kind it is functional, cell-based. An outline of the steps:
as §2

In a further series the test system is NIH3T3. Put plainly: Downregulation of LAT-1 expression in mouse 3T3 cells at 50 uM incubated for 2 hrs by Western blot analysis. Format: functional, cell-based. An outline of the steps:
as §2

Series [8] in a line: Drug uptake in human U87MG cells at 50 uM incubated for 2 hrs by ICP-MS analysis. In kind it is ADME, cell-based. Particulars: u-87mg atcc.
Series [9] has as its system U-87 MG. Nature of the series: Cytotoxicity against human U87MG cells assessed as cell viability at 50 uM incubated for 1 hr followed by neutron irradiation for 3 mins by WST-1 assay. Format: functional, cell-based. The settings on record: U-87MG ATCC.
Series [10] relates to LN-229. Nature of the series: Cytotoxicity against human LN229 cells assessed as cell viability at 50 uM incubated for 1 hr followed by neutron irradiation for 3 mins by WST-1 assay. Format: functional, cell-based.
The nature of series [11]: Aqueous solubility of compound. Format: physicochemical. Particulars: buffer.
The nature of series [12]: Drug uptake in human LN229 cells at 50 uM incubated for 1 hr by ICP-MS analysis. In kind it is ADME, cell-based. The settings on record: ln-229, 1 h.
Series [13] can be described thus: Ratio of drug uptake in human U87MG cells to drug uptake in mouse 3T3 cells measured up to 4 hrs. Format: ADME, cell-based.
A short description of series [14]: Ratio of drug uptake in human LN229 cells to drug uptake in mouse 3T3 cells measured at 1 hr. In kind it is ADME, cell-based.
A short description of series [15]: Ratio of drug uptake in human LN229 cells to drug uptake in mouse 3T3 cells measured up to 4 hrs. Format: ADME, cell-based.

On to `COC(=O)C(Cc1c(B2OC(C)(C)C(C)(C)O2)[nH]c2c(B3OC(C)(C)C(C)(C)O3)cccc12)N=[N+]=[N-]` (configuration not stated), for which the viability at 100 µM worked out at 61.3% in the series on U-87 MG [1] and 57.2% in the series with LN-229 [2]. In addition, the viability at 24 h in series [3] was determined as 66.6%.
In the case of `COC(=O)C(Cc1c[nH]c2ccc(B3OC(C)(C)C(C)(C)O3)cc12)NC(C)=O` (configuration not stated), the viability at 100 µM was 66.2% in the series on U-87 MG [1] and 69.9% in the series with LN-229 [2]. Moreover, the viability at 24 h in [3] was determined as 60.2%. Moreover, the Drug uptake result in series [4] and in series [5] was “Not Active” throughout. Further, the outcome in the series with U-87 MG [6] and in the series on LN-229 [7] was inactive. In addition, the result in the series with NIH3T3 was Active.
With `COC(=O)C(Cc1cn(C(=O)OC(C)(C)C)c2ccc(B3OC(C)(C)C(C)(C)O3)cc12)N(C(C)=O)C(=O)OC(C)(C)C` (configuration not stated), the viability at 100 µM came out at 70.2% with U-87 MG [1] and 70.8% in the series with LN-229 [2]. In addition, the viability at 24 h in [3] came to 63.6%. For the same molecule, the Drug uptake entry in series [4] is given as “Active”; in series [5], “Active”; in series [8] it was 300 ppm. In addition, the outcome with U-87 MG [9] and in the series with LN-229 [10] was Active. Further, in [11], the solubility result is “Insoluble”.
`COC(=O)C(N)Cc1c[nH]c2ccc(B3OC(C)(C)C(C)(C)O3)cc12` (configuration not stated): the viability at 100 µM was 65.8% in the series with U-87 MG [1] and 67.3% with LN-229 [2]. Further, in series [3], the viability at 24 h amounted to 53%. In addition, the Drug uptake entry in [4] and in [5] was “Not Active” throughout. In addition, the outcome with U-87 MG [6] and in the series on LN-229 [7] was inactive. The result with NIH3T3 was Active.
Regarding `COC(=O)C(Cc1cn(C(=O)OC(C)(C)C)c2ccc(B3OC(C)(C)C(C)(C)O3)cc12)N(C(=O)OC(C)(C)C)C(=O)OC(C)(C)C` (configuration not stated), the viability at 100 µM in the series on U-87 MG [1] was found to be 67.4%; with LN-229 [2], 60.7%. In [3], the viability at 24 h was determined as 60.2%. In addition, the Drug uptake result in [4] is “Active”; in [5], “Active”; in series [8] it was 300 ppm; in [12], 450 ppm. Also, the figures for the Ratio in series [13], in series [14] and in series [15] were more than 5, more than 9.66 and more than 5, respectively. Moreover, the result in the series on U-87 MG [9], in the series on LN-229 [10] and with NIH3T3 was Active. Also, the result in the series with U-87 MG [6] and in the series on LN-229 [7] was inactive. The solubility entry in series [11] is “Insoluble”.
As for `N[C@@H](Cc1ccc(B(O)O)cc1)C(=O)O`, the viability at 100 µM in the series on U-87 MG [1] is 67%; in the series with LN-229 [2], 79.6%. The viability at 24 h in [3] worked out at 110%. In addition, the Drug uptake in series [12] is on record as less than 50 ppm. Also, in series [14], the Ratio was 2.3. Moreover, the outcome in the series with U-87 MG [9], with LN-229 [10] and with NIH3T3 was Active. Also, the outcome with U-87 MG [6] and in the series with LN-229 [7] was inactive.
`COC(=O)C(Cc1cn(C(=O)OC(C)(C)C)c2cc(B3OC(C)(C)C(C)(C)O3)ccc12)N(C(=O)OC(C)(C)C)C(=O)OC(C)(C)C` (configuration not stated): the viability at 100 µM amounted to 60.1% in the series on U-87 MG [1] and 53.2% in the series on LN-229 [2]. The viability at 24 h in [3] came out at 63.6%. Besides, the Drug uptake in series [4] and in [5] was 300 ppm each time. The Ratio in [13] and in [15] was more than 5 throughout. Also, the outcome in the series on U-87 MG [9], in the series with LN-229 [10] and with NIH3T3 was Active. Moreover, the result in the series with U-87 MG [6] and with LN-229 [7] was inactive. The solubility entry in series [11] is given as “Insoluble”.
